Vif inh: HIV Vif inhibition | inhibition, % at 7.49 µM | HEK293T cells, Vif self-association by quenched fluorescence, imaging, 24 h | 340,000 compounds, 0.35% hits; in the data active means inhibition above about 50%, passing the limit was not always enough; inconclusive means no clear call, values can overlap the other calls; inactive means below about 31%
Runt-CBFb FRET: Runt domain-CBFb interaction inhibition | inhibition, % at 20 µM | AID 1496 | Cerulean-Runt/Venus-CBFb FRET ratio 530/480, 1 h | 220,000 compounds, 0.46% hits;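 active means inhibition over about 50% at 20 µM in the single-dose screen, limit read from the data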
Target sequence (Q01196 whole entry, looked up, the tested form may be a part): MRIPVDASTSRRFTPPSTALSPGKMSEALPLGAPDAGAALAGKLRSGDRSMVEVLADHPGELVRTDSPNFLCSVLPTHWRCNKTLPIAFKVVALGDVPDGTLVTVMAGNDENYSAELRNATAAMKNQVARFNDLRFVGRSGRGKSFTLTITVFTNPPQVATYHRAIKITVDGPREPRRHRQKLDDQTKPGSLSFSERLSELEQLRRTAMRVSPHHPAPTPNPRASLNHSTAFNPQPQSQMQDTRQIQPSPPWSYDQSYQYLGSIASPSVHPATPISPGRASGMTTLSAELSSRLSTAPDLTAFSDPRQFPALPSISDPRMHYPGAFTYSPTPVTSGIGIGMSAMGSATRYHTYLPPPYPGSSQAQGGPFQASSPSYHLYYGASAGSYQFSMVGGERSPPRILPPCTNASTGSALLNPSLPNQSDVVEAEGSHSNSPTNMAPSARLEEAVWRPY
Target sequence (Q13951 whole entry, looked up, the tested form may be a part): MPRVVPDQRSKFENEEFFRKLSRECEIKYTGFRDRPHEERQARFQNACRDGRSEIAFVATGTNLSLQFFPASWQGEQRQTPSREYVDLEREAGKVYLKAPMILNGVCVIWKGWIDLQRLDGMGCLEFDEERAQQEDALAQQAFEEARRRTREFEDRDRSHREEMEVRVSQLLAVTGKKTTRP
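Measured by: fluorescence energy transfer, 422 nm excitation, 530/480 nm emission; test system: Cerulean-tagged RUNX1 Runt domain (FRET donor) fusion protein; buffer or medium: Tris pH 7.5 buffer with BSA; compound: one dose, 20 µM compound, 1% DMSO; times: two 1 h room-temperature incubations shielded from light; benchmarks: unlabeled CBFb 5 µM, positive control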
Runt-SMMHC FRET: Runt domain-CBFb-SMMHC interaction inhibition; inhibition, % at 20 µM; Cerulean-Runt/Venus-CBFb-SMMHC FRET ratio 530/480, 1 h; 220,000 compounds, 0.74% hits;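 active means mean inhibition across duplicate retests at 20 µM reaching about 50%, limit read from the data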;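 further: inhibitors lower the FRET ratio by blocking Runt binding to CBFb-SMMHC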
Rce1 inhib: blocks yeast Ras-converting enzyme | yeast membranes, quenched prenylated peptide cleavage fluorescence | calls only | 290,000 compounds, 0.27% hits;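 active means fall in fluorescence gain of 50% or more versus controls, with final raw signal at or below 3038400; inconclusive means same 50% fall but final raw signal above 3038400; inactive means fall in fluorescence gain under 50%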
RanGTP-Impb inh: disruptors of Ran-importin-beta complex formation – biochemical, FRET, CFP-Ran, YFP-importin-beta, homogeneous, primary screen; cell-free CFP-Ran/YFP-importin-beta FRET ratio; inhibition, % (concentration not given with the values); 300,000 compounds, 1.1% hits; AID 2216;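 active means more than half of the replicate wells show a fall in the fluorescence ratio signal beyond about 16%, limit read from the data, passing the limit was not always enough; inconclusive means exactly half of the replicate wells pass the set limit; inactive means fewer than half of replicates pass the limit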
Large screens that a line does not name were inactive. Rows were chosen to be rich in hits. Some 1.7% of all compounds tested hit in one or more screens of this group.

CCN(CC)CCN(C(=O)c1ccc2ccccc2c1)c1nc2ccc(F)cc2s1	Rce1 inhib active (no result: Runt-CBFb FRET, Runt-SMMHC FRET)
CN1CCN(Cc2c(O)ccc3c(=O)c(Oc4ccccc4Cl)c(C(F)(F)F)oc23)CC1	RanGTP-Impb inh 22.2
Cc1cc(C)c(C)c(S(=O)(=O)N2CCCCC2C(=O)O)c1C (stereo unspecified)	Vif inh 55.3
Cc1onc(-c2ccccc2)c1C(=O)NCC(=O)Nc1cc(Cl)ccc1Cl	none (no result: Runt-CBFb FRET, Runt-SMMHC FRET, Rce1 inhib, RanGTP-Impb inh)
CCOc1cc(C2C3=C(CC(C)(C)CC3=O)N(CCOC)C3=C2C(=O)CC(C)(C)C3)ccc1OC	none (no result: Runt-CBFb FRET, Runt-SMMHC FRET)
Cc1ccc2nc3c(cc(C(=O)NCCc4ccccc4)c(=N)n3CCN3CCOCC3)c(=O)n2c1	RanGTP-Impb inh 159 (no result: Runt-CBFb FRET, Runt-SMMHC FRET)
Cc1cc(C)n(CCNC(=O)c2cc(COc3c(F)cccc3F)on2)n1	Vif inh 52
CCN1CCN(CCCNC(=O)CNC(=O)c2nn(-c3ccc(OC)cc3OC)c(=O)c3ccccc23)CC1	none (no result: Runt-CBFb FRET, Runt-SMMHC FRET)
Cc1ccc2nc3c(cc(C(=O)NCc4ccccc4)c(=N)n3CCCn3ccnc3)c(=O)n2c1	none (no result: Runt-CBFb FRET, Runt-SMMHC FRET, Rce1 inhib, RanGTP-Impb inh)
O=C(NCc1nnc(SCC(=O)N2CCOCC2)o1)c1ccccc1	none (no result: Runt-CBFb FRET, Runt-SMMHC FRET, Rce1 inhib, RanGTP-Impb inh)
CC(C)OC(=O)C(C#N)c1nc2ccccc2nc1N1CCCC1 (stereo unspecified)	none
O=[N+]([O-])c1ccc(Cl)c(/C=N/n2c(-c3cccnc3)n[nH]c2=S)c1	none (no result: Vif inh)
COC(=O)c1ccc(Oc2c(Cl)cccc2[N+](=O)[O-])cc1	none
CN1CCN(c2nc3ccccc3nc2C(C#N)S(=O)(=O)c2ccccc2)CC1 (stereo unspecified)	RanGTP-Impb inh 64.3 (no result: Vif inh)
CCCCn1c(N)c(N(CCOC)C(=O)c2cc(CC)c(C)s2)c(=O)[nH]c1=O	RanGTP-Impb inh inconclusive (no result: Runt-CBFb FRET, Runt-SMMHC FRET)
CC(C(=O)NCCCn1ccnc1)(c1ccccc1)c1ccccc1	none (no result: Runt-CBFb FRET, Runt-SMMHC FRET)
COC(=O)c1ccccc1NC(=O)NCc1cccnc1	Rce1 inhib active
CN1CCc2c(sc(NC(=O)C3CCCCC3)c2C(N)=O)C1	RanGTP-Impb inh 147.2 (no result: Runt-CBFb FRET, Runt-SMMHC FRET)
O=C(O)CC1SC(=O)N(CC(=O)c2ccccc2)C1=O (stereo unspecified)	none (no result: Runt-CBFb FRET, Runt-SMMHC FRET)
Cc1ccccc1-n1c(=O)c2ccccc2n2nnnc12	none
O=C(CNC(=O)c1ccc(Br)o1)NC1CCCCC1	RanGTP-Impb inh inconclusive (no result: Runt-CBFb FRET, Runt-SMMHC FRET)
CN1CCc2c(sc(NC(=O)C3CCN(S(=O)(=O)c4cccs4)CC3)c2C(N)=O)C1	RanGTP-Impb inh 131.5 (no result: Runt-CBFb FRET, Runt-SMMHC FRET)
O=C(CCNS(=O)(=O)c1cccc2nsnc12)NC1CCCc2ccccc21 (stereo unspecified)	none
CCOC(=O)CC(=O)CSc1ncnc2c1oc1ccccc12	Vif inh 56.5
CC(=O)N1CCc2c(sc(NC(=O)c3ccc([N+](=O)[O-])o3)c2C(N)=O)C1	none (no result: Runt-CBFb FRET, Runt-SMMHC FRET, Rce1 inhib, RanGTP-Impb inh)
CCCn1c(=N)c(S(=O)(=O)c2ccc(F)cc2)cc2c(=O)n3ccccc3nc21	RanGTP-Impb inh 176.5 (no result: Runt-CBFb FRET, Runt-SMMHC FRET)
Cc1ccc(N2CC(NS(=O)(=O)c3cccnc3)CC2=O)cc1C (stereo unspecified)	RanGTP-Impb inh 32.5 (no result: Runt-CBFb FRET, Runt-SMMHC FRET)
C=CCN(c1ccccc1)S(=O)(=O)c1cccc(C(=O)Nc2cccc(C)n2)c1	none (no result: Runt-CBFb FRET, Runt-SMMHC FRET)
CN1CCN(CC(=O)N2CCn3c4c(c5cc(C6CCCCC6)ccc53)CCCC42)CC1 (stereo unspecified)	Vif inh 98.0 (no result: RanGTP-Impb inh)
CCOC(=O)c1cc2c(=O)[nH]ccc2nc1C(F)(F)F	none
CC1(C)CC(=O)C=C(Nc2cccc(F)c2)C1	RanGTP-Impb inh 28.1 (no result: Runt-CBFb FRET, Runt-SMMHC FRET)
Oc1ccc(/C=N/N=C/c2ccc(O)c(O)c2)cc1O	Vif inh 72.3 (no result: Runt-CBFb FRET, Runt-SMMHC FRET)
CCCCOc1ncnc2c1[nH]c1ccccc12	Vif inh 88
COc1ccc(OC)c(C2C(C(=O)Nc3nc4ccccc4s3)=C(C)NC3=C2C(=O)CCC3)c1 (stereo unspecified)	Runt-SMMHC FRET 142
CC(=O)Nc1ccc(S(=O)(=O)NCC(=O)OCC(=O)NC23CC4CC(CC(C4)C2)C3)cc1	Vif inh 75.5
CCN(CC)C(=O)c1sc2nc(-c3cccs3)cc(-c3cccs3)c2c1N	Vif inh 83
COc1cccc(C2CN(c3ccc(F)cc3F)N=C2c2cccs2)c1OC (stereo unspecified)	RanGTP-Impb inh inconclusive
Cc1cccc(N2C(=O)c3cccc4c(N5CCCCC5)c([N+](=O)[O-])cc(c34)C2=O)c1C	Rce1 inhib active
CC1CN(S(=O)(=O)c2cccc(C(=O)OCc3cc(=O)oc4cc(O)ccc34)c2)CC(C)O1 (stereo unspecified)	none
Cc1cc(=O)n2ccccc2c1C#N	Rce1 inhib active
C=CCn1c(=N)c(S(=O)(=O)c2ccc(C)c(C)c2)cc2c(=O)n3ccccc3nc21	RanGTP-Impb inh 159.6 (no result: Runt-CBFb FRET, Runt-SMMHC FRET)
O=C(O)CSCC(=O)N1N=C2/C(=C/c3ccccc3)CCCC2C1c1ccccc1 (stereo unspecified)	none (no result: Runt-CBFb FRET, Runt-SMMHC FRET, Rce1 inhib)
CCCCCCOC(=O)C(C#N)c1nc2ccccc2nc1N1CCN(C)CC1 (stereo unspecified)	RanGTP-Impb inh 22.6
Cc1ccc(S(=O)(=O)/C(C#N)=C/c2c(N3CCC(C(N)=O)CC3)nc3ccccn3c2=O)cc1	RanGTP-Impb inh 34.2
CCn1c(C)nc2c(=O)oc3ccccc3c21	Rce1 inhib active
CCC(C)COC(=O)C(C#N)c1nc2ccccc2nc1N1CCCCC1 (stereo unspecified)	RanGTP-Impb inh 23.1
c1cc(-c2ccc(CN3CCOCC3)cc2)n2ccnc2c1	none (no result: Runt-CBFb FRET, Runt-SMMHC FRET, Rce1 inhib, RanGTP-Impb inh)
CC(=O)Nc1ccc(NC2=CC(=O)CC(C)(C)C2)cc1	RanGTP-Impb inh 49.9
NS(=O)(=O)c1ccc(CCNC(=O)Cc2ccc(Cl)cc2)cc1	none (no result: Runt-CBFb FRET, Runt-SMMHC FRET)
COc1cccc(/C=C2\CCCCC2=O)c1	none (no result: Runt-CBFb FRET, Runt-SMMHC FRET, Rce1 inhib)
COc1ccccc1NC(=O)C1CCN(S(=O)(=O)c2ccc3c(c2)NC(=O)C(C)S3)CC1 (stereo unspecified)	none (no result: Runt-CBFb FRET, Runt-SMMHC FRET)
COC(=O)c1c(NC(=O)C2CCCCC2)sc2c1CCN(C(C)C)C2	RanGTP-Impb inh 56.7 (no result: Runt-CBFb FRET, Runt-SMMHC FRET)
Cc1cc(C)c2c(N)c3ccccc3nc2n1	Runt-SMMHC FRET 78, RanGTP-Impb inh 135
CC(C)=CCn1c2ccc(NC(=O)NCc3ccc(F)cc3)cc2c(=O)n1C	none (no result: Runt-CBFb FRET, Runt-SMMHC FRET, Rce1 inhib, RanGTP-Impb inh)
Cc1ccc(S(=O)(=O)c2cc3c(=O)n4ccccc4nc3n(C)c2=N)cc1C	RanGTP-Impb inh 172.6 (no result: Runt-CBFb FRET, Runt-SMMHC FRET)
O=[N+]([O-])c1ccc(Nc2ccccc2)c2nonc12	none (no result: Runt-CBFb FRET, Runt-SMMHC FRET)
CC(C)(C)C(=O)CSc1nc2c(c(-c3cccs3)c1C#N)CCC2	RanGTP-Impb inh 62.1
CC(C)CN1Cc2ccccc2Oc2cc(Br)ccc2S1(=O)=O	none (no result: Runt-CBFb FRET, Runt-SMMHC FRET, Rce1 inhib, RanGTP-Impb inh)
Cc1ccc(C(=O)OCC(=O)NNC(=O)COc2ccc(Cl)cc2)c(O)c1	none (no result: Runt-CBFb FRET, Runt-SMMHC FRET)
O=C1c2cccc3c(N4CCOCC4)c([N+](=O)[O-])cc(c23)C(=O)N1c1cccc2ccccc12	none
CN1C(=O)/C(=C/c2ccc3c(c2)OCO3)N=C1c1ccccc1	RanGTP-Impb inh 17.4
COC(=O)N/N=C/c1cn(Cc2ccccc2Cl)c2ccccc12	Rce1 inhib active

Bioassay records (PubChem BioAssay)
